assay: Toxicity liver stage against HepG2, at 10uM; format: cell-based; design: test concentration 10 uM, cell line HepG2-A16-CD81EGFP; conditions: human, HepG2-A16-CD81EGFP cells; read-out: INHIBITION
How it was run: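 Uninfected HepG2-A16-CD81EGFP cells, 3 × 10^3 per well, 1536-well, plated on prespotted compound at 10 μM final, parasite-free screening media added to match infected plates; puromycin 10 μM positive, DMSO 0.5% negative; run in parallel with 48 h PbLuc assay at 37 °C, 5% CO2; viability by CellTiter-Glo luminescence, normalized to controls.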

Compared with CCOC(=O)N1CCN(C(=O)CCn2cccc2)CC1, Cc1cc2ccccc2n1CCC(=O)N1CCN(C)CC1C(N)=O (centres undefined) is lower in cytotoxicity at 10 µM: 5.62% for the first, -1.04% for the second.

Going from COc1ccc2c(c1)c(C(=O)Nc1nnn[nH]1)cn2C to COc1cc(CCC(=O)N2CCC(c3cc4ncc(C)nc4[nH]3)C2)on1 (centres undefined), the cytotoxicity at 10 µM rises from -1.33% to 1.92%.

Compared with CCCS(=O)(=O)NCCn1ccc(-c2cccs2)n1, CCNC(=O)CCS(=O)(=O)Cc1ccn(-c2cccc(F)c2)n1 is higher in cytotoxicity at 10 µM: 5.55% for the first, 11.1% for the second.

Compared with CC(=O)NCC(=O)N1CCc2c(CN(C)C)nn(C(C)C)c2C1, Cc1cccc(C(=O)Nc2c(C(=O)N(C)C)nn(C)c2C)c1 is higher in cytotoxicity at 10 µM: -4.94% for the first, 7.58% for the second.

First: O=C(c1ccc[nH]1)N1CC2(CCN(c3nccs3)C2)C1
Second: Cn1cccc1C(=O)N1CCC2(CC1)c1nc[nH]c1CCN2S(C)(=O)=O
The cytotoxicity at 10 µM of the first is higher: 5.68% for the first, -0.359% for the second.

Going from Cc1cc(C(=O)N2C[C@@H]3CN(S(C)(=O)=O)CCO[C@@H]3C2)c(C)o1 to COc1ccc(C(=O)N2C[C@@H](CN3CCCC3)[C@@H](CO)C2)c(C)c1, the cytotoxicity at 10 µM falls from -3.49% to -7.21%.

Going from CC1c2ncc(Cn3cncn3)n2CCN1C(=O)Cc1cccs1 (centres undefined) to c1csc(-c2noc(CN3CCc4c(ncn4C4CC4)C3)n2)c1, the cytotoxicity at 10 µM falls from 7.89% to 5.93%.

Going from O=C1NC(c2ccccc2)=N[C@@]12CC[C@@H]1CN(Cc3ccncc3)C[C@@H]12 to O=C(Cn1cc(-c2ccccc2)cn1)NC(C1CC1)C1CC1, the cytotoxicity at 10 µM falls from 11.9% to -5%.

Compared with CCC(C)[C@H](NC(=O)c1cc(Br)ccc1-n1cnnn1)C(=O)OC (some centres undefined), CC(C)NC(=O)c1ccn(COc2c(Cl)cccc2Cl)n1 is higher in cytotoxicity at 10 µM: 2.58% for the first, 7.44% for the second.

Going from Cn1cccc1C(CNC(=O)c1ccc(F)cc1F)N1CCCCCC1 (centres undefined) to Cc1nc(C)c(C(=O)NCCNC(=O)c2ccc(F)cc2F)s1, the cytotoxicity at 10 µM falls from 2.19% to -5.55%.

Compared with Cc1cccc2c1ccn2CC(=O)O, CCCN(C(=O)c1ccc(-n2ccnn2)cc1)c1cccnc1 is higher in cytotoxicity at 10 µM: 9.49% for the first, 13.8% for the second.

First: Cc1ccc(C(=O)Nc2c(C(=O)N(C)C)nn(C)c2C)cc1C
Second: CCO[C@H]1CN(C)C[C@@H]1NC(=O)c1cc(C)nc2c(C)c(C)ccc12
The cytotoxicity at 10 µM of the first is higher: 11.8% for the first, 1.64% for the second.

Compared with Cc1ccc(C2(C(=O)NCCCn3cccn3)CCOCC2)cc1, Cc1n[nH]cc1CNCC1(c2ccccc2Cl)CCOCC1 is lower in cytotoxicity at 10 µM: 9.73% for the first, 8.16% for the second.

Going from CCCNc1cc(C(=O)N2CCOCC2)nc(C)n1 to Cc1nc2c(c(NC(C)C)n1)CCN(C(=O)c1cc[nH]n1)CC2, the cytotoxicity at 10 µM falls from 10.8% to 6.71%.

Going from Cc1cc(Nc2ccc(F)cn2)cc(C2CCCN2)n1 (centres undefined) to FC(F)(F)c1ccc(-c2cnc(C3CCCN3)cn2)cc1 (centres undefined), the cytotoxicity at 10 µM falls from 0.0453% to -1.12%.

Compared with Cc1ccc(CN2CCCC(c3cnccn3)C2)s1 (centres undefined), Cc1nc(CN2CCCC(Cn3cncn3)C2)no1 (centres undefined) is higher in cytotoxicity at 10 µM: 2.46% for the first, 4.34% for the second.

First: Cc1cc(C)nc(N2CCCC2c2[nH]ncc2C(=O)N(C)C)n1 (centres undefined)
Second: Cc1csc(C2CCCCN2C(=O)c2cnn3ccc(C)nc23)n1 (centres undefined)
The cytotoxicity at 10 µM of the first is higher: -1.51% for the first, -5.85% for the second.

First: Cc1noc(-c2c[nH]nc2C2CCCN2C(=O)c2ccccc2)c1C (centres undefined)
Second: COc1ccccc1CCNC(=O)CN1CCCC1c1noc(C)n1 (centres undefined)
The cytotoxicity at 10 µM of the first is lower: -8.77% for the first, -3.81% for the second.

First: Cc1cncc(C2CCCN2CC(N)=O)n1 (centres undefined)
Second: CC(=O)Nc1nc(CN2CCCC2c2cnn(C)c2)cs1 (centres undefined)
The cytotoxicity at 10 µM of the first is higher: -5.3% for the first, -11.8% for the second.

First: CC(=O)N1CCC(C)(c2cc[nH]n2)CC1
Second: COc1ccc(CNC(=O)c2nc3c(s2)CCN(C(C)=O)CC3)cc1
The cytotoxicity at 10 µM of the first is higher: -4.07% for the first, -76.6% for the second.

Going from Nc1nc(C2CCN(C(=O)c3cscn3)CC2)cs1 to CC(C)COCC1CN(C(=O)c2cscn2)Cc2ncn(C)c21 (centres undefined), the cytotoxicity at 10 µM falls from 3.32% to -109%.

Compared with CCC1COCCN1C(=O)CNC(=O)c1ccsc1 (centres undefined), CN1C[C@@H]2COC[C@]2(C(=O)NCCc2cccs2)C1 is higher in cytotoxicity at 10 µM: 4.53% for the first, 8.1% for the second.

Going from CC(C)CN1CCC(NC(=O)N(C)Cc2csc3ccccc23)CC1 to CC(C)CC(=O)NC1CC2(CCN(CCF)CC2)Oc2ccccc21 (centres undefined), the cytotoxicity at 10 µM rises from -52.9% to 1.08%.

First: COCCOc1ncccc1C(=O)N(C)c1ccc(OC)nc1
Second: CCN(CCNC(=O)c1cccnc1OCCOC)C1CC1
The cytotoxicity at 10 µM of the first is lower: -44.4% for the first, -0.966% for the second.

Compared with CCN1CCN(C2CCN(Cc3ccc(Cl)s3)CC2)C1=O, Cc1cc(C)c2nc(CN3CCC(N4CCOCC4)CC3)cc(O)c2c1 is lower in cytotoxicity at 10 µM: 13.1% for the first, -0.173% for the second.

Compared with Cc1nccn1C1CCCN(C(=O)CCc2nc(C(C)C)no2)C1 (centres undefined), Cc1cc(C(=O)N2CCCC(C)C2)ccc1NCc1nc(C2CC2)no1 (centres undefined) is lower in cytotoxicity at 10 µM: -6.27% for the first, -8.38% for the second.

Compared with CC(=O)Nc1cccc(CN2CCCC2C(=O)Nc2nccs2)c1 (centres undefined), COc1ccc(CCC2CCCN(C(=O)c3cnc(N)nc3C)C2)cc1 (centres undefined) is lower in cytotoxicity at 10 µM: 6.12% for the first, 1.14% for the second.

First: Cc1cc(C)n(-c2cncc(NCCNC(=O)C(C)(C)C)n2)n1
Second: Cc1ncsc1C(=O)NCCNc1ncccn1
The cytotoxicity at 10 µM of the first is lower: 1.36% for the first, 1.76% for the second.

First: Cc1ncsc1CN(C)Cc1cc2c(cc1OC(F)F)OCO2
Second: COc1ccc2c(c1)OCC(CNC(=O)CCc1c(C)n[nH]c1C)C2 (centres undefined)
The cytotoxicity at 10 µM of the first is higher: 6.22% for the first, -48.5% for the second.

First: CC(NCc1cc2cc(F)ccc2o1)c1nnc2n1CCCC2 (centres undefined)
Second: Fc1ccc2c(C3=CCN(Cc4nnc(C5CCC5)o4)CC3)c[nH]c2c1
The cytotoxicity at 10 µM of the first is lower: -7.93% for the first, -0.302% for the second.

Compared with Cc1n[nH]c(C2CN(CC(=O)NCCc3ccc(F)cc3)CCO2)n1 (centres undefined), Cc1nc(NC(=O)C(C)S(C)(=O)=O)sc1Cc1ccc(F)cc1 (centres undefined) is higher in cytotoxicity at 10 µM: -8.13% for the first, 4.52% for the second.

First: COc1ccccc1OCCC(=O)NC1CCc2nc(C)cn2C1 (centres undefined)
Second: Cc1ccccc1C(=O)N1CC[C@@H](N(C)C)[C@@H]1Cc1cnn(C)c1
The cytotoxicity at 10 µM of the first is higher: -7.05% for the first, -71% for the second.

Going from CC(C)n1cc(CN2CCCN(C(=O)c3cccn3C)CC2)cn1 to Cc1ncc(C(=O)N2CCCN(Cc3ccccc3F)CC2)c(O)n1, the cytotoxicity at 10 µM falls from 1.51% to 0.903%.

Going from Cc1cc(S(=O)(=O)N(C)CC(N)=O)ccc1Br to CC(NCC(=O)N(C)C1CC1)c1ccc(S(C)(=O)=O)c(F)c1 (centres undefined), the cytotoxicity at 10 µM falls from 15% to 6.27%.

Going from CC(=O)NS(=O)(=O)c1ccc(F)cc1C(F)(F)F to CC(C)(C)c1ccn(C2(C(=O)O)CCN(c3ccncc3F)CC2)n1, the cytotoxicity at 10 µM falls from 1.25% to -0.423%.

Compared with CC(C)N(CCS(C)(=O)=O)Cc1csc(Cc2ccc(Cl)cc2)n1, CN(Cc1cc[nH]n1)C(C(=O)O)c1ccc(Cl)cc1 (centres undefined) is higher in cytotoxicity at 10 µM: -40.6% for the first, 0.595% for the second.

Compared with Cn1nc(Br)c2c(NCCNc3ncccn3)ncnc21, CCC(Nc1nc(C)nc2c1cnn2C)c1ncnn1CC (centres undefined) is lower in cytotoxicity at 10 µM: 11.3% for the first, -7.17% for the second.

Going from CCC(C)n1cnc(S(=O)(=O)N(C)c2cccnc2N(C)C)c1 (centres undefined) to CC(C)CN(Cc1ccc(-n2cncn2)cc1)Cc1ccccn1, the cytotoxicity at 10 µM rises from -3.08% to 8.57%.

Going from CCc1nsc(N2CCCN(C(=O)c3ccc(CC)o3)CC2)n1 to CCc1nc(C(=O)N2CCN(C)CC2)nn1-c1ccccc1Cl, the cytotoxicity at 10 µM falls from 7.76% to 2.1%.

Compared with Cc1cnn(C2CN(Cc3nnc(Cc4ccccc4)o3)C2)c1, c1ccc(CCn2cc(-c3nc(CN4CCOCC4)no3)nn2)cc1 is lower in cytotoxicity at 10 µM: 4.4% for the first, 1.85% for the second.

Going from CCN(CC)C(=O)CCc1c(C)nc2cc(O)nn2c1C to Cc1noc(C)c1CN(C)C(=O)c1ccc(C(N)=O)nc1, the cytotoxicity at 10 µM falls from 0.33% to -4.24%.

Going from Cc1ccc(N2CCCC3(CCN(C(=O)NC4CCCC4)C3)C2)nn1 (centres undefined) to Cc1ccc(NC2CCCN(C3Cc4ccccc4C3)C2)nn1 (centres undefined), the cytotoxicity at 10 µM rises from -114% to -2.38%.

Compared with CCO[C@H]1CC[C@H]2[C@H]1OCCN2C(=O)COc1ccccc1, Cc1occc1C(=O)N1C[C@H](Oc2ccccn2)[C@H]2OCCC[C@H]21 is lower in cytotoxicity at 10 µM: -94% for the first, -110% for the second.

Compared with COCCC(=O)N1CCC2(COCc3cnc(N4CCOCC4)nc32)C1 (centres undefined), Cc1nc(N2CCN(C)CC2)ncc1C(=O)N1C[C@@H](C)[C@@](C)(O)C1 is higher in cytotoxicity at 10 µM: 2.21% for the first, 2.32% for the second.

Going from O=C(NCC1CC1)[C@H]1C[C@H]2OCC[C@H]2N(Cc2ccsc2)C1 to COCc1cn(C2CCN(C(=O)Cc3ccsc3)CC2)nn1, the cytotoxicity at 10 µM falls from 2.47% to -4.2%.

Compared with CN1CCC(n2nc(CC3CC3)nc2-c2ccc(F)cc2Cl)CC1, Cc1noc(-c2ccc(Oc3cccc(CN4CCCC4)c3F)nc2)n1 is lower in cytotoxicity at 10 µM: -1.84% for the first, -6.03% for the second.

First: CCNc1ncc(CN(CCN(C)C)Cc2ccc(C)s2)cn1
Second: COc1ccc(CN2C[C@H]3CCC[C@@H](CN(C)C)[C@H]3C2)cn1
The cytotoxicity at 10 µM of the first is lower: -46.1% for the first, 4.65% for the second.

Compared with Cc1cc(C)c(C(=O)N2CCCC(O)(CN3CCCC3)C2)cc1C (centres undefined), Cc1cccc2cc(CN3CCCN4CCC[C@H]4C3)c(=O)[nH]c12 is lower in cytotoxicity at 10 µM: 8.4% for the first, 2.67% for the second.

First: COCCC1(CO)CCCN(CCCc2ccccc2)C1 (centres undefined)
Second: CCCNC(=O)C(C)Oc1ccccc1 (centres undefined)
The cytotoxicity at 10 µM of the first is higher: -1.4% for the first, -6.68% for the second.

Going from Nc1cc(C(=O)N2CCCC3(C=Cc4ccccc4O3)CC2)ccn1 (centres undefined) to CN(C)c1cc2c(nn1)CCN(C(=O)C1CCc3ccccc31)C2 (centres undefined), the cytotoxicity at 10 µM falls from 13.7% to -12.2%.

Going from CC(C)OC(=O)c1ccc(Cl)c(NC(=O)NCCN2CCOCC2)c1 to O=C(O)c1c(-c2ccncc2)ncc2c1CCN(CC1CCOC1)C2 (centres undefined), the cytotoxicity at 10 µM falls from -54.4% to -100%.

Going from CN(Cc1cccc2cnccc12)C(=O)CCc1n[nH]c2c1CCCC2 to c1cc2n(n1)CC(CNCc1ccc(OCC3CC3)nc1)CN2 (centres undefined), the cytotoxicity at 10 µM rises from -7.27% to -3.97%.

Going from c1cnc(N2CC[C@@H]3O[C@@H](COCc4cccnc4)CC[C@@H]32)nc1 to CCCS(=O)(=O)N1C[C@@H]2C[C@H](C(=O)Nc3cccnc3)[C@H](C1)O2, the cytotoxicity at 10 µM falls from 11.2% to -78.8%.

Going from Cc1cccc(CN2CCS(=O)(=O)[C@@H]3CCN(C(=O)C4CC4)CC[C@@H]32)n1 to CN(C)C(=O)CN1CCOCC2(CCN(CC3CCOCC3)CC2)C1, the cytotoxicity at 10 µM rises from -3.64% to 8.55%.

With COCC1CN(S(=O)(=O)c2ccc(C)cc2)Cc2c1cnn2C (centres undefined) the cytotoxicity at 10 µM was -5.37%.

Source: ChEMBL document CHEMBL4513216, “Probing the Open Global Health Chemical Diversity Library for Multistage-Active Starting Points for Next-Generation Antimalarials” (ACS Infect Dis, 2020)
